Reference: ChEMBL document CHEMBL4480371, “Benzoflavone derivatives as potent antihyperuricemic agents” (Medchemcomm, 2019)
Active and inactive are the calls of the source. The rule behind the calls is not given here.

What was measured:
[1] = biological target: T1, Xanthine dehydrogenase/oxidase (Bos taurus, UniProt P80457); test: Inhibition of bovine milk xanthine oxidase using xanthine as substrate preincubated for 5 mins followed by substrate addition by UV-visible spectrophotometry
[2] = Antioxidant activity assessed as DPPH radical scavenging activity shaken for 1 min and incubated under dark condition for 30 mins by spectrophotometric analysis; assay type: functional
Summary of the method: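 DPPH at 0.004% w/v and compounds were made in methanol, mixed 1.5 mL to 1 mL, shaken 1 min at 37 °C, then kept 30 min in the dark. Absorbance was read at 517 nm and % scavenging calculated against a DPPH-plus-methanol control. […] Triplicate, mean.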

Mus musculus [3] = test: Anti-hyperuricemic effect in Swiss albino mouse model of potassium oxonate-induced hyperuricemia model assessed as reduction in serum uric acid level at 0.55 mg/kg, po treated 1 hr post potassium oxonate addition and measured after 30 mins by ERBA method; assay type: functional, organism-based; conditions: 0.5 mg/kg, in the assay text read “0.5 mg/kg” for “0.55 mg/kg”
Summary of the method: (§1)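 Male Swiss albino mice, […], 25–30 g, n = 6 per group, fasted 6 h from feed. Xanthine 500 mg/kg was given orally, then potassium oxonate 300 mg/kg ip 30 min later, both in 0.5% CMC. Compounds were dosed orally 1 h after oxonate. Retro-orbital blood was drawn 2 h after PO+Xn, and serum uric acid was read by kit at 505 nm (5 min, 37 °C). Mean ± S.E.M., ANOVA/Tukey.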

Mus musculus [4] = test: Anti-hyperuricemic effect in Swiss albino mouse model of potassium oxonate-induced hyperuricemia model assessed as reduction in serum uric acid level treated orally 1 hr post potassium oxonate addition and measured after 30 mins by ERBA method; assay type: functional, organism-based; summary of the method: as §1
Mus musculus [5] = test: Anti-hyperuricemic effect in Swiss albino mouse model of potassium oxonate-induced hyperuricemia model assessed as serum uric acid level at 5 mg/kg, po treated 1 hr post potassium oxonate addition and measured after 30 mins by ERBA method (reference value: 5.9 +/- 0.42 mg/dl); assay type: functional; summary of the method: as §1
Mus musculus [6] = test: Anti-hyperuricemic effect in Swiss albino mouse model of potassium oxonate-induced hyperuricemia model assessed as serum uric acid level at 1 to 10 mg/kg, po treated 1 hr post potassium oxonate addition and measured after 30 mins by ERBA method (reference value: 5.9 +/- 0.42 mg/dl); assay type: functional; summary of the method: as §1
[7] = Acute toxicity in potassium oxonate-induced Swiss albino mouse hyperuricemic model assessed as induction of abnormal behavior at 2000 mg/kg, po measured after 24 hrs; conditions: in vivo
Mus musculus [8] = test: Anti-hyperuricemic effect in Swiss albino mouse model of potassium oxonate-induced hyperuricemia model assessed as serum uric acid level at 10 mg/kg, po treated 1 hr post potassium oxonate addition and measured after 30 mins by ERBA method (reference value: 5.9 +/- 0.42 mg/dl); assay type: functional
[9] = biological target: T1, Xanthine dehydrogenase/oxidase; test: Competitive mixed type inhibition of bovine milk xanthine oxidase using xanthine as substrate preincubated for 5 mins followed by substrate addition by UV-visible spectrophotomety based Lineweaver-Burk plot analysis; conditions: cattle
Summary of the method: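 Bovine milk xanthine oxidase was assayed in 50 mM potassium phosphate (pH 7.6) at 25 °C, with uric acid formation followed at 293 nm. Enzyme was preincubated 5 min with inhibitor in 1% v/v DMSO, and the reaction was started with xanthine. Inhibition mode came from Lineweaver–Burk plots.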

T1 sequence (P80457 whole entry): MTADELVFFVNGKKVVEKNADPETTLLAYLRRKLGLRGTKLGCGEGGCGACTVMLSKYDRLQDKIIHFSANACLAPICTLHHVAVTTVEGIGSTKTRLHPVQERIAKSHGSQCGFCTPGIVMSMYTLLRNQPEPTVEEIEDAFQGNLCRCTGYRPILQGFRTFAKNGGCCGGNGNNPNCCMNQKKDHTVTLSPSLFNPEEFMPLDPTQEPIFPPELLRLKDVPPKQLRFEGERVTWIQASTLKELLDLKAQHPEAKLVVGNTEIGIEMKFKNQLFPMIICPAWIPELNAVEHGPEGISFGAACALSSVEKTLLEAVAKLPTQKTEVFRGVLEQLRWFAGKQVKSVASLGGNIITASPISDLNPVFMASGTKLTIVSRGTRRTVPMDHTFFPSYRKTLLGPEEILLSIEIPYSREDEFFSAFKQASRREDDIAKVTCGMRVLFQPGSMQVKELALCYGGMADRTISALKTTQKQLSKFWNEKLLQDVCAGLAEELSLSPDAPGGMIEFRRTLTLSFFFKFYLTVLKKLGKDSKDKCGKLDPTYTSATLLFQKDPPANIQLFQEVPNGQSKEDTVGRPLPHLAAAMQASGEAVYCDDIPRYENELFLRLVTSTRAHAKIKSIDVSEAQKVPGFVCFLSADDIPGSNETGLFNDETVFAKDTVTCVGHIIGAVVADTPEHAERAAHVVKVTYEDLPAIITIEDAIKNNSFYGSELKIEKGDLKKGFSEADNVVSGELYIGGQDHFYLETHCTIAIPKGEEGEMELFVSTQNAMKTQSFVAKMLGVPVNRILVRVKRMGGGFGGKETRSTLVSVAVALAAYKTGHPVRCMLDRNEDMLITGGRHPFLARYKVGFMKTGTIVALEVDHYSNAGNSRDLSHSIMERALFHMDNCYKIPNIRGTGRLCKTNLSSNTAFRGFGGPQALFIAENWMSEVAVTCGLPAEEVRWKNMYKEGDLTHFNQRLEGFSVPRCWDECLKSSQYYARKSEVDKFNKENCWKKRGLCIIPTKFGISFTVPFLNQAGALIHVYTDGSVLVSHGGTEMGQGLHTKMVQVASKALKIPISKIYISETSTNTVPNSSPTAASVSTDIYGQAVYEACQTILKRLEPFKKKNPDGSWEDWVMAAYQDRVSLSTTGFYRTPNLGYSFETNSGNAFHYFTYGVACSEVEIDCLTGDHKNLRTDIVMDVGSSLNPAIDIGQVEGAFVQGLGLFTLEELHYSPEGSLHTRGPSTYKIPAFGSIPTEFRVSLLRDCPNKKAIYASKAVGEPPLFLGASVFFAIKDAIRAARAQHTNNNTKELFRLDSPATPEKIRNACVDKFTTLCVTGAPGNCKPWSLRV

| SMILES | IC50 [1] | IC50 [2] | also measured |
| --- | --- | --- | --- |
| O=c1cc(-c2cccc(Cl)c2Cl)oc2c1ccc1ccccc12 | > 20 µM | 10.9 µM |  |
| O=c1cc(-c2ccccc2)oc2ccc3ccccc3c12 [BETA-NAPHTHOFLAVONE] | > 20 µM | > 20 µM |  |
| O=c1cc(-c2cccc(Cl)c2)oc2c1ccc1ccccc12 | > 20 µM | 7.75 µM |  |
| O=c1cc(-c2cc([N+](=O)[O-])cc([N+](=O)[O-])c2)oc2c1ccc1ccccc12 | > 20 µM | 5.55 µM |  |
| O=c1cc(-c2cccc(F)c2)oc2c1ccc1ccccc12 | > 20 µM | 10.1 µM |  |
| Cc1ccc(-c2cc(=O)c3ccc4ccccc4c3o2)cc1 | > 20 µM | 6.5 µM |  |
| O=c1cc(-c2cccc(Cl)c2Cl)oc2ccc3ccccc3c12 | 18.6 µM | > 20 µM |  |
| Cc1ccc(-c2cc(=O)c3c(ccc4ccccc43)o2)cc1 | > 20 µM | > 20 µM |  |
| O=c1cc(-c2cccc(Br)c2)oc2c1ccc1ccccc12 | > 20 µM | 5.98 µM |  |
| O=c1cc(-c2ccccc2Br)oc2ccc3ccccc3c12 | 17.1 µM | > 20 µM |  |
| O=c1cc(-c2ccccc2F)oc2ccc3ccccc3c12 | 14.7 µM | > 20 µM |  |
| O=c1cc(-c2cccc([N+](=O)[O-])c2)oc2c1ccc1ccccc12 | > 20 µM | 8.24 µM |  |
| O=c1cc(-c2ccc(Br)cc2)oc2ccc3ccccc3c12 | 8.9 µM | > 20 µM | inhibition (Mus musculus [3]): inactive; Activity (Mus musculus [4]): Dose-dependent effect; Activity (Mus musculus [5]): Active; Activity (Mus musculus [6]): 1.8 to 2.8 mg/dL |
| O=c1cc(-c2cccc(Cl)c2)oc2ccc3ccccc3c12 | > 20 µM | > 20 µM |  |
| COc1ccc(-c2cc(=O)c3ccc4ccccc4c3o2)cc1 | 18.9 µM | 4.27 µM |  |
| O=c1cc(-c2ccccc2)oc2c1ccc1ccccc12 [ALPHA-NAPHTHOFLAVONE] | > 20 µM | 15.6 µM |  |
| O=c1cc(-c2ccccc2I)oc2c1ccc1ccccc12 | 19.4 µM | 7.33 µM |  |

| SMILES | IC50 [1] | IC50 [2] | also measured |
| --- | --- | --- | --- |
| O=c1cc(-c2cc(F)cc(F)c2)oc2c1ccc1ccccc12 | 6.95 µM | 3.14 µM | inhibition (Mus musculus [3]): inactive; Activity (Mus musculus [4]): Dose-dependent effect; Activity (Mus musculus [6]): 1.8 to 2.8 mg/dL |
| O=c1cc(-c2cccc(F)c2)oc2ccc3ccccc3c12 | > 20 µM | > 20 µM |  |
| O=c1cc(-c2ccccc2F)oc2c1ccc1ccccc12 | 4.94 µM | 4.73 µM | inhibition (Mus musculus [3]): inactive; Activity (Mus musculus [4]): Dose-dependent effect; Activity (Mus musculus [6]): 1.8 to 2.8 mg/dL; Activity [7]: Non-Toxic |
| O=c1cc(-c2ccc(F)cc2)oc2c1ccc1ccccc12 | 0.62 µM | 0.83 µM | Activity (Mus musculus [4]): Dose-dependent effect; Activity (Mus musculus [8]): inactive |
| O=c1cc(-c2cccc([N+](=O)[O-])c2)oc2ccc3ccccc3c12 | > 20 µM | > 20 µM |  |
| O=c1cc(-c2cc(F)cc(F)c2)oc2ccc3ccccc3c12 | 7.67 µM | > 20 µM | inhibition (Mus musculus [3]): inactive; Activity (Mus musculus [4]): Dose-dependent effect; Activity (Mus musculus [5]): Active; Activity (Mus musculus [6]): 1.8 to 2.8 mg/dL; Activity [7]: Non-Toxic |
| O=c1cc(-c2ccccc2I)oc2ccc3ccccc3c12 | > 20 µM | > 20 µM |  |
| O=c1cc(-c2ccc([N+](=O)[O-])cc2)oc2ccc3ccccc3c12 | 5.21 µM | > 20 µM | inhibition (INH) [9]: Active; Activity (Mus musculus [4]): Dose-dependent effect; Activity (Mus musculus [8]): Active |
| O=c1cc(-c2ccc(F)cc2)oc2ccc3ccccc3c12 | 12.4 µM | > 20 µM |  |
| COc1ccc(-c2cc(=O)c3c(ccc4ccccc43)o2)cc1 | > 20 µM | > 20 µM |  |
| Cc1nc(-c2ccc(OCC(C)C)c(C#N)c2)sc1C(=O)O [FEBUXOSTAT] |  |  | Activity (Mus musculus [5]): 1.5 mg/dL |
| O=c1cc(-c2ccccc2Br)oc2c1ccc1ccccc12 | 16.8 µM | 9.9 µM |  |
| Oc1ncnc2[nH]ncc12 [ALLOPURINOL] |  |  | Activity (Mus musculus [8]): 1.8 mg/dL |
| O=c1cc(-c2cc([N+](=O)[O-])cc([N+](=O)[O-])c2)oc2ccc3ccccc3c12 | > 20 µM | > 20 µM |  |
| O=c1cc(-c2ccc(Br)cc2)oc2c1ccc1ccccc12 | 8.93 µM | 0.35 µM | inhibition (Mus musculus [3]): inactive; Activity (Mus musculus [4]): Dose-dependent effect; Activity (Mus musculus [6]): 1.8 to 2.8 mg/dL |
| O=c1cc(-c2cccc(Br)c2)oc2ccc3ccccc3c12 | > 20 µM | > 20 µM |  |
| O=c1cc(-c2ccc([N+](=O)[O-])cc2)oc2c1ccc1ccccc12 | 1.95 µM | 0.62 µM | Activity (Mus musculus [4]): Dose-dependent effect; Activity (Mus musculus [8]): inactive |
